In ChEMBL document CHEMBL4270573, “Novel nicotinoyl pyrazoline derivates bearing N-methyl indole moiety as antitumor agents: Design, synthesis and evaluation” (Eur J Med Chem, 2018):
The source made the active and inactive calls. No cut-off for these calls is given here.

What was measured:
[1] = test system: HepG2; test: Cell cycle arrest in human HepG2 cells assessed as accumulation at G2/M phase at 0.060 uM after 24 hrs by propidium iodide staining based flow cytometric analysis (reference value: 20.17%); type: functional
Outline: (§1)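 HepG2 and HeLa cells were exposed to 0, 0.020, 0.040, 0.060, 0.080 or 0.10 µM for 6, 12 or 24 h. DNA content was stained with propidium iodide and analysed by flow cytometry to give the percentage of cells in G0/G1, S and G2/M phases; sub-G1 cells were also recorded.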

[2] = test system: HeLa; test: Induction of apoptosis in human HeLa cells assessed as viable cells at 0.020 uM after 24 hrs by Annexin V-FITC/propidium iodide staining based flow cytometric analysis (reference value: 88.6%); type: functional; conditions: read-out: Activity
Outline: (§2)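 HepG2 and HeLa cells were exposed to 0, 0.02, 0.040, 0.060, 0.080 and 0.10 µM for 6, 12 and 24 h. Cells were double-stained with Annexin V-FITC/PI and read by flow cytometry. Apoptotic rate was the percentage of FITC-positive cells, counting early plus late apoptotic.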

[3] = test system: HepG2; test: Cell cycle arrest in human HepG2 cells assessed as accumulation at S phase at 0.060 uM after 24 hrs by propidium iodide staining based flow cytometric analysis (reference value: 20.40%); type: functional; outline: as §1
[4] = test system: Mus musculus; test: Nephrotoxicity in nude mouse xenografted with human HeLa cells assessed as morphological changes in kidney cells at 10 to 20 mg/kg, ip after 14 days by hematoxylin and eosin staining based microscopic analysis; type: toxicity, organism-based; conditions: in vivo, 336 h
[5] = test system: HeLa; test: Cell cycle arrest in human HeLa cells assessed as accumulation at G0/G1 phase at 0.080 uM after 24 hrs by propidium iodide staining based flow cytometric analysis (reference value: 66.26%); type: functional; outline: as §1
[6] = Selectivity index, ratio of CC50 for HEK293T cells to GI50 for human MCF7 cells; type: toxicity; conditions: HEK293T cells and MCF7 cells, read-out: Selectivity Index
Outline: (§3)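 Ratio CC50/GI50: CC50 is the concentration reducing non-tumour 293T cell proliferation by 50%; GI50 is the concentration reducing cancer cell proliferation by 50%.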

[7] = molecular target: T1, Tubulin (Homo sapiens) (UniProt P68371+Q9H4B7+P0DPH7+P68366+Q13509+Q71U36+P04350+Q3ZCM7+P07437+P68363+Q9BQE3+Q6PEY2+Q13885+Q9BVA1+Q9BUF5); test: Inhibition of tubulin polymerization in human HepG2 cells assessed as abnormal mitotic spindle formation at 0.04 to 0.1 uM after 12 hrs by DAPI staining based immunofluorescence confocal laser scanning microscopic analysis; type: cell-based
[8] = test system: HeLa; test: Induction of apoptosis in human HeLa cells assessed as necrotic cells at 0.080 uM after 24 hrs by Annexin V-FITC/propidium iodide staining based flow cytometric analysis (reference value: 0.242%); type: functional; outline: as §2
[9] = test system: Mus musculus; test: Toxicity in nude mouse xenografted with human HeLa cells assessed as body weight loss at 10 to 20 mg/kg, ip after 14 days; type: organism-based; conditions: in vivo, 336 h
[10] = test system: HepG2; test: Cell cycle arrest in human HepG2 cells assessed as accumulation at G2/M phase after 6 to 24 hrs by propidium iodide staining based flow cytometric analysis; type: functional; outline: as §1
[11] = test system: HeLa; test: Induction of apoptosis in human HeLa cells assessed as late apoptotic cells at 0.10 uM after 24 hrs by Annexin V-FITC/propidium iodide staining based flow cytometric analysis (reference value: 4.98%); type: functional; outline: as §2
[12] = test system: HeLa; test: Induction of apoptosis in human HeLa cells assessed as late apoptotic cells at 0.020 uM after 24 hrs by Annexin V-FITC/propidium iodide staining based flow cytometric analysis (reference value: 4.98%); type: functional; outline: as §2
[13] = test system: HeLa; test: Cell cycle arrest in human HeLa cells assessed as accumulation at G2/M phase at 0.080 uM after 12 hrs by propidium iodide staining based flow cytometric analysis relative to control; type: functional; outline: as §1
[14] = test system: HepG2; test: Cell cycle arrest in human HepG2 cells assessed as accumulation at G0/G1 phase at 0.040 uM after 24 hrs by propidium iodide staining based flow cytometric analysis (reference value: 55.63%); type: functional; outline: as §1
[15] = test system: HeLa; test: Growth inhibition of human HeLa cells after 48 hrs by MTT assay; type: functional
Outline: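 Proliferation read-out; GI50 taken as the concentration giving 50% reduction of cancer cell proliferation.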

[16] = test system: Mus musculus; test: Toxicity in nude mouse xenografted with human HeLa cells assessed as morphological changes in spleen cells at 10 to 20 mg/kg, ip after 14 days by hematoxylin and eosin staining based microscopic analysis; type: organism-based; conditions: in vivo, 336 h
[17] = Selectivity index, ratio of CC50 for HEK293T cells to GI50 for human HepG2 cells; type: toxicity; conditions: HEK293T cells and HepG2 cells, read-out: Selectivity Index; outline: as §3
[18] = test system: HepG2; test: Induction of apoptosis in human HepG2 cells assessed as late apoptotic cells at 0.060 uM after 24 hrs by Annexin V-FITC/propidium iodide staining based flow cytometric analysis (reference value: 2.93%); type: functional; outline: as §2
[19] = test system: HepG2; test: Induction of apoptosis in human HepG2 cells assessed as early apoptotic cells at 0.040 uM after 24 hrs by Annexin V-FITC/propidium iodide staining based flow cytometric analysis (reference value: 2.31%); type: functional; outline: as §2
[20] = molecular target: T1, Tubulin (Homo sapiens); test: Inhibition of tubulin polymerization in human HepG2 cells assessed as mitotic catastrophe formation at 0.04 to 0.1 uM after 12 hrs by DAPI staining based immunofluorescence confocal laser scanning microscopic analysis; type: cell-based
[21] = test system: HepG2; test: Cell cycle arrest in human HepG2 cells assessed as accumulation at G2/M phase at 0.080 uM after 24 hrs by propidium iodide staining based flow cytometric analysis (reference value: 20.17%); type: functional; outline: as §1
[22] = test system: HeLa; test: Induction of apoptosis in human HeLa cells assessed as necrotic cells at 0.060 uM after 24 hrs by Annexin V-FITC/propidium iodide staining based flow cytometric analysis (reference value: 0.242%); type: functional; outline: as §2
[23] = molecular target: T1, Tubulin (Homo sapiens); test: Inhibition of tubulin polymerization in human HepG2 cells assessed as abnormal microtubule network formation at 0.04 to 0.1 uM after 12 hrs by DAPI staining based immunofluorescence confocal laser scanning microscopic analysis; type: cell-based
[24] = test system: Mus musculus; test: Cardiotoxicity in nude mouse xenografted with human HeLa cells assessed as morphological changes in heart cells at 10 to 20 mg/kg, ip after 14 days by hematoxylin and eosin staining based microscopic analysis; type: toxicity, organism-based; conditions: in vivo, 336 h
Outline: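 Excised tumours and heart, liver, kidney and spleen were H&E-stained and examined microscopically. Tumour scoring covered cell arrangement and necrosis. Organ scoring covered inflammatory infiltration, edema, necrosis and cell morphology.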

[25] = test system: HeLa; test: Cell cycle arrest in human HeLa cells assessed as accumulation at G0/G1 phase at 0.040 uM after 24 hrs by propidium iodide staining based flow cytometric analysis (reference value: 66.26%); type: functional; outline: as §1
[26] = test system: HeLa; test: Cell cycle arrest in human HeLa cells assessed as accumulation at G2/M phase at 0.080 uM after 24 hrs by propidium iodide staining based flow cytometric analysis (reference value: 17.72%); type: functional; outline: as §1
[27] = test system: HeLa; test: Induction of apoptosis in human HeLa cells assessed as late apoptotic cells at 0.060 uM after 24 hrs by Annexin V-FITC/propidium iodide staining based flow cytometric analysis (reference value: 4.98%); type: functional; outline: as §2
[28] = test system: Mus musculus; test: Toxicity in nude mouse xenografted with human HeLa cells assessed as change in mouse kidney weight at 10 to 20 mg/kg, ip after 14 days; type: organism-based; conditions: in vivo, 336 h

inhibition [7]: Active
GI50 [15]: 34 nM
inhibition [20]: Active
inhibition [23]: Active
Structure (SMILES): COc1cccc(C2=NN(C(=O)c3ccc(C)nc3)C(c3cn(C)c4ccc(OC)cc34)C2)c1 (stereo not drawn)
Activity [1]: 41.92%
viability at 0.02 µM [2]: 88.7%
Activity [3]: 22.17%
Activity [4]: Non-Toxic
Activity [5]: 5.36%
selectivity ratio [6]: 3 to 10
Activity [8]: 1.02%
Activity [9]: Non-Toxic
Activity [10]: Dose-dependent effect
Activity [11]: 8.26%
Activity [12]: 7.98%
Activity [13]: 66.08%
Activity [14]: 28.39%
Activity [16]: Non-Toxic
selectivity ratio [17]: 3 to 10
Activity [18]: 4.9%
Activity [19]: 7.34%
Activity [21]: 50.73%
Activity [22]: 0.484%
Activity [24]: Non-Toxic
Activity [25]: 49.63%
Activity [26]: 71.2%
Activity [27]: 6.49%
Activity [28]: Non-Toxic
